# Measured values reported in ChEMBL document CHEMBL4261538, “Synthesis and molecular docking studies of xanthone attached amino acids as potential antimicrobial and anti-inflammatory agents” (Medchemcomm, 2017).
# Assays:
# [1] = tested on: Staphylococcus aureus; experiment: Antibacterial activity against Staphylococcus aureus at 25 ug/ml incubated for 24 hrs by agar well diffusion method; assay type: functional; conditions: read-out: DIZ
# Method in brief: (§1)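 Bacteria grown in nutrient broth at 37 °C for 24 h, then subcultured at room temperature. Compounds dissolved in DMSO at 5 mg mL⁻¹ and 5–20 µL added to 6 mm wells, giving 25, 50, 75, 100 µg per well. Gentamicin was the positive control and DMSO the negative control. Plates held at 37 °C for 24 h, then inhibition zone diameter (mm) measured. Values are means of three determinations.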
# [2] = tested on: Staphylococcus aureus; experiment: Antibacterial activity against Staphylococcus aureus at 50 ug/ml incubated for 24 hrs by agar well diffusion method; assay type: functional; conditions: read-out: DIZ; method in brief: as §1
# [3] = tested on: Staphylococcus aureus; experiment: Antibacterial activity against Staphylococcus aureus at 75 ug/ml incubated for 24 hrs by agar well diffusion method; assay type: functional; conditions: read-out: DIZ; method in brief: as §1
# [4] = tested on: Staphylococcus aureus; experiment: Antibacterial activity against Staphylococcus aureus at 100 ug/ml incubated for 24 hrs by agar well diffusion method; assay type: functional; conditions: read-out: DIZ; method in brief: as §1
# [5] = tested on: Bacillus subtilis; experiment: Antibacterial activity against Bacillus subtilis at 25 ug/ml incubated for 24 hrs by agar well diffusion method; assay type: functional; conditions: read-out: DIZ; method in brief: as §1
# [6] = tested on: Bacillus subtilis; experiment: Antibacterial activity against Bacillus subtilis at 50 ug/ml incubated for 24 hrs by agar well diffusion method; assay type: functional; conditions: read-out: DIZ; method in brief: as §1
# [7] = tested on: Bacillus subtilis; experiment: Antibacterial activity against Bacillus subtilis at 75 ug/ml incubated for 24 hrs by agar well diffusion method; assay type: functional; conditions: read-out: DIZ; method in brief: as §1
# [8] = tested on: Bacillus subtilis; experiment: Antibacterial activity against Bacillus subtilis at 100 ug/ml incubated for 24 hrs by agar well diffusion method; assay type: functional; conditions: read-out: DIZ; method in brief: as §1
# [9] = tested on: Escherichia coli; experiment: Antibacterial activity against Escherichia coli at 25 ug/ml incubated for 24 hrs by agar well diffusion method; assay type: functional; conditions: read-out: DIZ; method in brief: as §1
# [10] = tested on: Escherichia coli; experiment: Antibacterial activity against Escherichia coli at 50 ug/ml incubated for 24 hrs by agar well diffusion method; assay type: functional; conditions: read-out: DIZ; method in brief: as §1
# [11] = tested on: Escherichia coli; experiment: Antibacterial activity against Escherichia coli at 75 ug/ml incubated for 24 hrs by agar well diffusion method; assay type: functional; conditions: read-out: DIZ; method in brief: as §1
# [12] = tested on: Escherichia coli; experiment: Antibacterial activity against Escherichia coli at 100 ug/ml incubated for 24 hrs by agar well diffusion method; assay type: functional; conditions: read-out: DIZ; method in brief: as §1
# [13] = tested on: Klebsiella pneumoniae; experiment: Antibacterial activity against Klebsiella pneumoniae at 25 ug/ml incubated for 24 hrs by agar well diffusion method; assay type: functional; conditions: read-out: DIZ; method in brief: as §1
# [14] = tested on: Klebsiella pneumoniae; experiment: Antibacterial activity against Klebsiella pneumoniae at 50 ug/ml incubated for 24 hrs by agar well diffusion method; assay type: functional; conditions: read-out: DIZ; method in brief: as §1
# [15] = tested on: Klebsiella pneumoniae; experiment: Antibacterial activity against Klebsiella pneumoniae at 75 ug/ml incubated for 24 hrs by agar well diffusion method; assay type: functional; conditions: read-out: DIZ; method in brief: as §1
# [16] = tested on: Klebsiella pneumoniae; experiment: Antibacterial activity against Klebsiella pneumoniae at 100 ug/ml incubated for 24 hrs by agar well diffusion method; assay type: functional; conditions: read-out: DIZ; method in brief: as §1
# [17] = tested on: Aspergillus niger; experiment: Antifungal activity against Aspergillus niger at 25 ug/ml incubated for 48 hrs by agar well diffusion method; assay type: functional; conditions: read-out: DIZ
# Method in brief: (§2)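 Compounds dissolved in DMSO at 5 mg mL⁻¹ and 5–20 µL added to 6 mm wells, giving 25, 50, 75, 100 µg per well. Bavistin was the positive control and DMSO the negative control. Plates incubated at 28 °C for 48 h, then inhibition zone diameter (mm) measured. Values are means of three determinations.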
# [18] = tested on: Aspergillus niger; experiment: Antifungal activity against Aspergillus niger at 50 ug/ml incubated for 48 hrs by agar well diffusion method; assay type: functional; conditions: read-out: DIZ; method in brief: as §2
# [19] = tested on: Aspergillus niger; experiment: Antifungal activity against Aspergillus niger at 75 ug/ml incubated for 48 hrs by agar well diffusion method; assay type: functional; conditions: read-out: DIZ; method in brief: as §2
# [20] = tested on: Aspergillus niger; experiment: Antifungal activity against Aspergillus niger at 100 ug/ml incubated for 48 hrs by agar well diffusion method; assay type: functional; conditions: read-out: DIZ; method in brief: as §2
# [21] = tested on: Candida albicans; experiment: Antifungal activity against Candida albicans at 25 ug/ml incubated for 48 hrs by agar well diffusion method; assay type: functional; conditions: read-out: DIZ; method in brief: as §2
# [22] = tested on: Candida albicans; experiment: Antifungal activity against Candida albicans at 50 ug/ml incubated for 48 hrs by agar well diffusion method; assay type: functional; conditions: read-out: DIZ; method in brief: as §2
# [23] = tested on: Candida albicans; experiment: Antifungal activity against Candida albicans at 75 ug/ml incubated for 48 hrs by agar well diffusion method; assay type: functional; conditions: read-out: DIZ; method in brief: as §2
# [24] = tested on: Candida albicans; experiment: Antifungal activity against Candida albicans at 100 ug/ml incubated for 48 hrs by agar well diffusion method; assay type: functional; conditions: read-out: DIZ; method in brief: as §2
# [25] = tested on: Fusarium oxysporum; experiment: Antifungal activity against Fusarium oxysporum at 25 ug/ml incubated for 48 hrs by agar well diffusion method; assay type: functional; conditions: read-out: DIZ; method in brief: as §2
# [26] = tested on: Fusarium oxysporum; experiment: Antifungal activity against Fusarium oxysporum at 50 ug/ml incubated for 48 hrs by agar well diffusion method; assay type: functional; conditions: read-out: DIZ; method in brief: as §2
# [27] = tested on: Fusarium oxysporum; experiment: Antifungal activity against Fusarium oxysporum at 75 ug/ml incubated for 48 hrs by agar well diffusion method; assay type: functional; conditions: read-out: DIZ; method in brief: as §2
# [28] = tested on: Fusarium oxysporum; experiment: Antifungal activity against Fusarium oxysporum at 100 ug/ml incubated for 48 hrs by agar well diffusion method; assay type: functional; conditions: read-out: DIZ; method in brief: as §2
# [29] = tested on: Staphylococcus aureus; experiment: Antibacterial activity against Staphylococcus aureus incubated for 24 hrs by microdilution method; assay type: functional
# [30] = tested on: Bacillus subtilis; experiment: Antibacterial activity against Bacillus subtilis incubated for 24 hrs by microdilution method; assay type: functional
# [31] = tested on: Escherichia coli; experiment: Antibacterial activity against Escherichia coli incubated for 24 hrs by microdilution method; assay type: functional
# [32] = tested on: Klebsiella pneumoniae; experiment: Antibacterial activity against Klebsiella pneumoniae incubated for 24 hrs by microdilution method; assay type: functional
# [33] = tested on: Aspergillus niger; experiment: Antifungal activity against Aspergillus niger incubated for 48 to 72 hrs by microdilution method; assay type: functional
# Method in brief: (§3)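 Sabouraud agar plates inoculated with fungal suspension at 10⁵ CFU mL⁻¹ plus serially diluted compounds and bavistin reference, both in DMSO. Incubated at 25 °C for 48–72 h. MIC is the lowest concentration completely inhibiting growth. Values are means of three determinations.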
# [34] = tested on: Candida albicans; experiment: Antifungal activity against Candida albicans incubated for 48 to 72 hrs by microdilution method; assay type: functional; method in brief: as §3
# [35] = tested on: Fusarium oxysporum; experiment: Antifungal activity against Fusarium oxysporum incubated for 48 to 72 hrs by microdilution method; assay type: functional; method in brief: as §3
# [36] = tested on: Staphylococcus aureus; experiment: Induction of cell membrane damage in Staphylococcus aureus assessed as cell content leakage at MIC by spectrophotometric method; assay type: functional, organism-based; conditions: TDE = time-dependent effect
# Method in brief: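 Log-phase S. aureus inoculated into 0.1% sterile peptone water, with an untreated control, and held at 37 °C for 0, 30, 60 and 120 min. 1 mL of broth centrifuged and supernatant OD read at 260 nm to measure released DNA. Run in triplicate, repeated three times.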
# [37] = tested on: Erythrocyte; experiment: Anti-inflammatory activity in human RBC assessed as inhibition of hypotonic solution-induced hemolysis after 10 mins by spectrophotometric method; assay type: functional, cell-based
# Method in brief: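 Human blood (heparinized) washed with 0.9% saline, packed cells made into a 40% v/v stock in isotonic phosphate buffer (154 mM NaCl, 10 mM sodium phosphate, pH 7.4). Stock RBC mixed with hypotonic buffer (50 mM NaCl, 10 mM phosphate, pH 7.4) plus sample at 20–100 µg mL⁻¹.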
Structure (SMILES),zone of inhibition at 25 µg/mL [1] [mm],zone of inhibition at 50 µg/mL [2] [mm],zone of inhibition at 75 µg/mL [3] [mm],zone of inhibition at 100 µg/mL [4] [mm],zone of inhibition at 25 µg/mL [5] [mm],zone of inhibition at 50 µg/mL [6] [mm],zone of inhibition at 75 µg/mL [7] [mm],zone of inhibition at 100 µg/mL [8] [mm],zone of inhibition at 25 µg/mL [9] [mm],zone of inhibition at 50 µg/mL [10] [mm],zone of inhibition at 75 µg/mL [11] [mm],zone of inhibition at 100 µg/mL [12] [mm],zone of inhibition at 25 µg/mL [13] [mm],zone of inhibition at 50 µg/mL [14] [mm],zone of inhibition at 75 µg/mL [15] [mm],zone of inhibition at 100 µg/mL [16] [mm],zone of inhibition at 25 µg/mL [17] [mm],zone of inhibition at 50 µg/mL [18] [mm],zone of inhibition at 75 µg/mL [19] [mm],zone of inhibition at 100 µg/mL [20] [mm],other results
CC(C)(C)OC(=O)N[C@@H](Cc1ccc(O)cc1)C(=O)Oc1ccc2c(=O)c3ccccc3oc2c1,20,26,32,36,20,28,35,37,20,27,33,36,18,24,30,34,22,30,37,41,zone of inhibition at 25 µg/mL [21]: 20 mm; zone of inhibition at 50 µg/mL [22]: 29 mm; zone of inhibition at 75 µg/mL [23]: 34 mm; zone of inhibition at 100 µg/mL [24]: 37 mm; zone of inhibition at 25 µg/mL [25]: 22 mm; zone of inhibition at 50 µg/mL [26]: 29 mm; zone of inhibition at 75 µg/mL [27]: 36 mm; zone of inhibition at 100 µg/mL [28]: 42 mm; MIC [29]: 21 µg/mL; MIC [30]: 20 µg/mL; MIC [31]: 19 µg/mL; MIC [32]: 24 µg/mL; MIC [33]: 22 µg/mL; MIC [34]: 24 µg/mL; MIC [35]: 22 µg/mL; Activity [36]: Tde; IC50 [37]: 32 µg/mL
CC(C)(C)OC(=O)N[C@@H](Cc1c[nH]c2ccccc12)C(=O)Oc1ccc2c(=O)c3ccccc3oc2c1,22,29,35,40,23,29,33,39,24,30,37,41,22,29,36,41,24,31,36,44,zone of inhibition at 25 µg/mL [21]: 24 mm; zone of inhibition at 50 µg/mL [22]: 31 mm; zone of inhibition at 75 µg/mL [23]: 37 mm; zone of inhibition at 100 µg/mL [24]: 42 mm; zone of inhibition at 25 µg/mL [25]: 21 mm; zone of inhibition at 50 µg/mL [26]: 30 mm; zone of inhibition at 75 µg/mL [27]: 35 mm; zone of inhibition at 100 µg/mL [28]: 40 mm; MIC [29]: 18 µg/mL; MIC [30]: 17 µg/mL; MIC [31]: 16 µg/mL; MIC [32]: 20 µg/mL; MIC [33]: 20 µg/mL; MIC [34]: 19 µg/mL; MIC [35]: 21 µg/mL; Activity [36]: Tde; IC50 [37]: 24 µg/mL
